Tests used:
Mus musculus [1] = assay: In vivo antimalarial activity in mice (Mus musculus) infected with Plasmodium berghei NY malaria parasite after intravenous administration for 4 days; format: functional; settings: 96 h
Procedure, shortened: (§1)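 Mice infected with P. berghei NY were given drug intravenously or orally (per line) daily for 4 days, following a published protocol. The work was run as two separate groups of experiments, each with its own reference drugs.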

Mus musculus [2] = assay: In vivo antimalarial activity in mice (Mus musculus) infected with Plasmodium berghei NY malaria parasite after oral administration determined as parasite suppression at 10 mg/kg; format: functional; procedure, shortened: as §1
Mus musculus [3] = assay: In vivo antimalarial activity in mice (Mus musculus) infected with Plasmodium berghei NY malaria parasite after intravenous administration determined as parasite suppression at 10 mg/kg; format: functional; procedure, shortened: as §1
Mus musculus [4] = assay: In vivo antimalarial activity in mice (Mus musculus) infected with Plasmodium berghei NY malaria parasite after oral administration for 4 days; format: functional; settings: 96 h; procedure, shortened: as §1
Plasmodium falciparum = assay: In vitro antimalarial activity against chloroquine-sensitive Plasmodium falciparum NF 54; format: functional, organism-based
Procedure, shortened: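 In vitro test run in quadruplicate for each set, with the value taken from a fitted dose–response curve. Artemisinin was run as a concurrent control (n = 10).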

Mus musculus [5] = assay: In vivo antimalarial activity in mice (Mus musculus) infected with Plasmodium berghei NY malaria parasite after intravenous administration for 4 days (Experiment 2); format: functional; settings: 96 h; procedure, shortened: as §1
Mus musculus [6] = assay: In vivo antimalarial activity in mice (Mus musculus) infected with Plasmodium berghei NY malaria parasite after intravenous administration for 4 days (Experiment 1); format: functional; settings: 96 h; procedure, shortened: as §1
Mus musculus [7] = assay: In vivo antimalarial activity in mice (Mus musculus) infected with Plasmodium berghei NY malaria parasite after intravenous administration determined as parasite suppression at 10 mg/kg (Experiment 1); format: functional; procedure, shortened: as §1
Mus musculus [8] = assay: In vivo antimalarial activity in mice (Mus musculus) infected with Plasmodium berghei NY malaria parasite after intravenous administration determined as parasite suppression at 10 mg/kg (Experiment 2); format: functional; procedure, shortened: as §1
Mus musculus [9] = assay: In vivo antimalarial activity in mice (Mus musculus) infected with Plasmodium berghei NY malaria parasite after oral administration for 4 days (Experiment 2); format: functional; settings: 96 h
Procedure, shortened: (§2)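 P. berghei NY-infected mice given the compound orally once daily for 4 days, following a previously published protocol. Two separate groups of experiments were run, each with its own concurrent reference drugs.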

Mus musculus [10] = assay: In vivo antimalarial activity in mice (Mus musculus) infected with Plasmodium berghei NY malaria parasite after oral administration determined as parasite suppression at 10 mg/kg (Experiment 2); format: functional
Procedure, shortened: (§3)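 P. berghei NY-infected mice dosed orally at 10 mg/kg body weight, following a previously published protocol. Read-out is % suppression of parasite growth. Two separate groups of experiments were run, each with its own concurrent reference drugs.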

Mus musculus [11] = assay: In vivo antimalarial activity in mice (Mus musculus) infected with Plasmodium berghei NY malaria parasite after oral administration for 4 days (Experiment 1); format: functional; settings: 96 h; procedure, shortened: as §2
Mus musculus [12] = assay: In vivo antimalarial activity in mice (Mus musculus) infected with Plasmodium berghei NY malaria parasite after oral administration determined as parasite suppression at 10 mg/kg (Experiment 1); format: functional; procedure, shortened: as §3

## C[C@@H]1CC[C@H]2[C@@H](C)C(CC(O)(COC(=O)CCC(=O)O)CC3OC4O[C@]5(C)CC[C@H]6[C@H](C)CC[C@@H]([C@H]3C)C46OO5)OC3O[C@]4(C)CCC1C32OO4 (stereo partly specified) [TERTIARY ALCOHOL PRIMARY SUCCINATEESTER]
Mus musculus [1]
  ED50: 2.4 mg/kg/day
  ED90: 11 mg/kg/day
Mus musculus [2]
  Parasite suppression: 55.4%
Mus musculus [3]
  Parasite suppression: 83.4%
Mus musculus [4]
  ED50: 4.8 mg/kg/day
  ED90: 34 mg/kg/day
Plasmodium falciparum
  IC50: 3 nM

## C[C@@H]1CC[C@H]2[C@@H](C)C(CC(O)(CC3OC4O[C@]5(C)CC[C@H]6[C@H](C)CC[C@@H]([C@H]3C)C46OO5)c3ccc(C(=O)O)cc3)OC3O[C@]4(C)CCC1C32OO4 (stereo partly specified)
Plasmodium falciparum
  IC50: 2.1 nM

## C[C@@H]1[C@H](OCc2ccc(C(=O)O)cc2)O[C@@H]2O[C@@]3(C)CC[C@@H]4[C@@H](C)CC[C@@H]1[C@]24OO3 (stereo in doubt) [ARTELINIC ACID]
Mus musculus [5]
  ED50: 5.6 mg/kg/day
  ED90: 43 mg/kg/day
Mus musculus [6]
  ED50: 11 mg/kg/day
  ED90: 25 mg/kg/day
Mus musculus [7]
  Parasite suppression: 54.7%
Mus musculus [8]
  Parasite suppression: 42.4%

## C[C@@H]1CC[C@H]2[C@@H](C)C(CC(O)(CC3OC4O[C@]5(C)CC[C@H]6[C@H](C)CC[C@@H]([C@H]3C)C46OO5)CS(=O)(=O)c3ccc(C(=O)O)cc3)OC3O[C@]4(C)CCC1C32OO4 (stereo partly specified)
Mus musculus [1]
  ED50: 2.7 mg/kg/day
  ED90: 10 mg/kg/day
Mus musculus [2]
  Parasite suppression: 46.1%
Mus musculus [3]
  Parasite suppression: 83.4%
Mus musculus [4]
  ED50: 7.5 mg/kg/day
  ED90: 35 mg/kg/day
Plasmodium falciparum
  IC50: 2.4 nM

## C[C@@H]1CC[C@H]2[C@@H](C)C(CC(=O)CC3OC4O[C@]5(C)CC[C@H]6[C@H](C)CC[C@@H]([C@H]3C)C46OO5)OC3O[C@]4(C)CCC1C32OO4 (stereo partly specified)
Plasmodium falciparum
  IC50: 0.91 nM

## C[C@@H]1CC[C@H]2[C@@H](C)C(CC3(CC4OC5O[C@]6(C)CC[C@H]7[C@H](C)CC[C@@H]([C@H]4C)C57OO6)CO3)OC3O[C@]4(C)CCC1C32OO4 (stereo partly specified)
Plasmodium falciparum
  IC50: 2.8 nM

## C[C@@H]1CC[C@H]2[C@@H](C)C(CC(COC(=O)c3ccncc3)CC3OC4O[C@]5(C)CC[C@H]6[C@H](C)CC[C@@H]([C@H]3C)C46OO5)OC3O[C@]4(C)CCC1C32OO4 (stereo partly specified)
Plasmodium falciparum
  IC50: 1.7 nM

## C[C@@H]1CC[C@H]2[C@@H](C)C(=O)O[C@@H]3O[C@@]4(C)CC[C@@H]1[C@]32OO4 [ARTEMISININ]
Plasmodium falciparum
  IC50: 9 nM

## C[C@@H]1CC[C@H]2[C@@H](C)C(CC(COC(=O)CCC(=O)O)CC3OC4O[C@]5(C)CC[C@H]6[C@H](C)CC[C@@H]([C@H]3C)C46OO5)OC3O[C@]4(C)CCC1C32OO4 (stereo partly specified)
Mus musculus [1]
  ED50: 2.2 mg/kg/day
  ED90: 6.3 mg/kg/day
Mus musculus [2]
  Parasite suppression: 79.2%
Mus musculus [3]
  Parasite suppression: 81%
Mus musculus [4]
  ED50: 9 mg/kg/day
  ED90: 15 mg/kg/day
Plasmodium falciparum
  IC50: 2 nM

## C=C(CC1OC2O[C@]3(C)CCC4[C@H](C)CC[C@@H]([C@H]1C)C24OO3)CC1OC2O[C@]3(C)CC[C@H]4[C@H](C)CC[C@@H]([C@H]1C)C24OO3 (stereo partly specified)
Plasmodium falciparum
  IC50: 24 nM

## C[C@H]1[C@@H](CC(O)(CO)C[C@H]2O[C@@H]3O[C@]4(C)CC[C@H]5[C@H](C)CC[C@@H]([C@H]2C)[C@@]35OO4)O[C@@H]2O[C@]3(C)CC[C@H]4[C@H](C)CC[C@@H]1[C@@]24OO3 (stereo partly specified)
Plasmodium falciparum
  IC50: 0.59 nM

## C[C@@H]1CC[C@H]2[C@@H](C)C(CC(CO)CC3OC4O[C@]5(C)CC[C@H]6[C@H](C)CC[C@@H]([C@H]3C)C46OO5)OC3O[C@]4(C)CCC1C32OO4 (stereo partly specified)
Plasmodium falciparum
  IC50: 0.87 nM

## C[C@H]1[C@H](OC(=O)CCC(=O)[O-])O[C@@H]2O[C@@]3(C)CC[C@H]4[C@H](C)CC[C@@H]1[C@@]24OO3.[Na+] [SODIUM ARESUNATE]
Mus musculus [9]
  ED50: 5.5 mg/kg/day
  ED90: 70 mg/kg/day
Mus musculus [10]
  Parasite suppression: 50.9%
Mus musculus [11]
  ED50: 10 mg/kg/day
  ED90: 39 mg/kg/day
Mus musculus [12]
  Parasite suppression: 52.8%

From ChEMBL document CHEMBL1136720, “Orally active, antimalarial, anticancer, artemisinin-derived trioxane dimers with high stability and efficacy” (J Med Chem, 2003)
